mABHD4 FP = inhibits mouse alpha/beta hydrolase domain 4; inhibition, % at 8.92 µM; actives 0.54% (n = 370,000); AID 720543; purified mABHD4, FP-Rh probe fluorescence polarization; Q8VD66;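 active = inhibition exceeding the mean over every tested compound plus 3 SD, cut at about 30% in these data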;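 note: 0% = plate median of compound wells and 100% = S159A mutant with DMSO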
Target sequence (Q8VD66 whole entry, looked up, the tested form may be a part): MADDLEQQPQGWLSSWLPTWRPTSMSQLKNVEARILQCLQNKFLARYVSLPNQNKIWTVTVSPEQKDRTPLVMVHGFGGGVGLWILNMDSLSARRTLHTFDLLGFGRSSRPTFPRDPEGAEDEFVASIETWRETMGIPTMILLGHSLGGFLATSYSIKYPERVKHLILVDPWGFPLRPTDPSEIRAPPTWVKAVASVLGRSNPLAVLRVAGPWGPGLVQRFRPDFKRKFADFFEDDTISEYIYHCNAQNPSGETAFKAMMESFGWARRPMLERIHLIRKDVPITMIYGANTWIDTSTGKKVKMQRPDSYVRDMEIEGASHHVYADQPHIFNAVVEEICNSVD
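Test system: mABHD4 protein | Buffer or medium: HEPES pH 7.0 buffer, 150 mM NaCl, 0.01% Pluronic F-127 | Probe or stimulus: FP-Rh fluorescent activity-based probe, added after compound pre-incubation | Timing: Pre-incubation 45 min, probe exposure 60 min, at 25 °C | Technique: Fluorescence polarization, excitation 525 nm, emission 598 nm, BODIPY TMR filters | Repeats: Single well per compound (singlicate)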
DAGLB inh = diacylglycerol lipase beta (human) inhibition; inhibition, % at 5.17 µM; AID 504411; Q8NCG7; HEK293T DAGLB membrane lysate, EnzChek fluorogenic substrate; actives 0.059% (n = 340,000); in the data active = inhibition above about 34%;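 note: 0% = enzyme with vehicle and 100% = wells lacking enzyme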
HTRA1 inhibitor = inhibitors of human serine peptidase HTRA1. Q92743. recombinant HTRA1, FP-rhodamine activity-based probe, fluorescence polarization. inhibition, % at 5.96 µM. actives 0.5% (n = 340,000). AID 504803; in the data active = inhibition above about 36%;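 note: 0% = enzyme with DMSO and 100% = wells lacking enzyme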
TCR CD3 inh = inhibitors of human TCR-CD3 interaction. TAMRA-labeled TCR probe fluorescence, biochemical. inhibition, % at 9.4 µM. actives 0.37% (n = 360,000); in the data active = inhibition above about 19%;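 note: recombinant mutant TCR 2C K166C tagged with TAMRA read by polarization; 0% = receptor in buffer alone and 100% = receptor with positive control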
SIAE primary = human SIAE inhibition, primary screen; AID 1053197; inhibition, % at 9.66 µM; SIAE FP-Rh probe binding, fluorescence polarization; actives 0.69% (n = 370,000);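 active = inhibition above a cutoff: mean of compounds within the control limits plus 3 SD of those, cut at about 17% in these data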;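 note: 0% = plate median of compound wells and 100% = probe without SIAE protein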
* marks the source's active call; other numbers are inactive results; · = not tested or not shown. Shown are actives, neighbours in structure and some others; about 1.5% of the full set was active somewhere.

SMILES | mABHD4 FP | DAGLB inh | HTRA1 inhibitor | TCR CD3 inh | SIAE primary
O=C(NCCO)c1ccc2nc(-c3ccco3)c(-c3ccco3)nc2c1 | 41.9* | 0.9 | 21.9 | 25.9* | 19.8*
CCOC(=O)C1=C(C(=O)OCC)C2N(Cc3ccc(Br)cc3)c3ccccc3[C@@]23C[C@@H](C(=O)OC)N(S(=O)(=O)c2ccc(OC)cc2)C3=N1 (some centres not stated) | 3.2 | · | · | 2.1 | -5.1
COC(=O)[C@]12C[C@H](CC(=O)NCCCCc3ccccc3)C(=O)N(Cc3ccc4c(c3)OCO4)C1=C[C@H](COCc1ccccc1)O[C@@H]2C | -12.2 | · | · | 2.4 | -7.5
COc1cc(NC(=O)C2CCCN(S(=O)(=O)c3ccc(Cl)s3)C2)cc(OC)c1 (configuration not stated) | -20.2 | · | · | · | -9.6
O=C(Nc1cccc(S(=O)(=O)N2CCOCC2)c1)c1cn(-c2ccccc2)nc1-c1ccccc1 | -24.7 | 0.7 | -56.6 | 10.1 | -136.9
O=C(NCc1ccccc1)[C@H]1CCCN1C(=O)[C@H]1CCCN1C(=O)c1ccc(F)cc1 | 7.5 | · | · | -2.4 | 5.3
N=c1c(C(=O)NC2CCCCC2)cc2c(=O)n3ccccc3nc2n1CCc1ccccc1 | 0.0 | -3.9 | 0.8 | 2.9 | 92.5*
COc1ccc(S(=O)(=O)N(C)C[C@H]2Oc3ccc(NC(=O)Nc4ccc5c(c4)OCO5)cc3CC(=O)N([C@@H](C)CO)C[C@@H]2C)cc1 | -1.1 | -0.6 | -5.5 | -4.9 | 17.7*
O=c1oc2cc([N+](=O)[O-])ccc2nc1/C=C(\O)c1cccc(Br)c1 | 39.4* | 12.2 | 3.2 | -10.8 | 5.8
Cc1cc(N2CCN(C(=O)c3ccco3)CC2)c2ccccc2n1 | -1.3 | -1.3 | 4.4 | -1.4 | 5.0
CCOC(=O)Oc1ccc2c(=O)c(Oc3cc(C)cc(C)c3)coc2c1 | -0.8 | -3.3 | 48.5* | -2.7 | 3.3
CCOC(=O)C(CNc1ccc(OCc2ccccc2)cc1)NC(=O)c1ccccc1 (configuration not stated) | 0.7 | · | · | 1.6 | 9.4
COc1ccc2cc1Oc1ccc(cc1)C[C@H]1c3c(cc4c(c3Oc3cc5c(cc3OC)CCN(C)[C@@H]5C2)OCO4)CCN1C | -7.5 | 1.1 | -14.3 | -3.0 | 19.1*
CCOc1ccccc1C(O)C1=CC(=O)c2ccccc2C1=O (configuration not stated) | 42.8* | 3.8 | 17.2 | 12.9 | 14.8
CCCCCCSc1ccc(-c2nc3cnccn3c2NC2CCCCC2)cc1 | 5.3 | · | · | 2.5 | -2.8
Cc1ccc(NC(=O)Cc2cccc(OC(F)(F)F)c2)c(S(=O)(=O)N2CCOCC2)c1 | 3.8 | · | · | · | 1.0
N#C/C(=C\c1ccc(O)c(O)c1)S(=O)(=O)c1ccccc1 | 20.6 | 24.5 | 30.8 | 9.9 | 20.3*
CC(C)c1nnc(NC(=O)CCC(=O)NCc2ccccc2Cl)s1 | -1.5 | 1.0 | 6.7 | 10.4 | -1.5
CCCCCCCCN1C(=O)[C@@H](CC(=O)N2CCN(C(=O)C3CC3)CC2)C[C@@]2(C(=O)OC)C1=C[C@H](COCc1ccccc1)O[C@@H]2C | -4.3 | · | · | · | 3.4
CCn1cc(C(=O)Nc2ncccc2O)c(=O)c2cc(F)c(N3CCN(C(=O)c4ccco4)CC3)cc21 | 7.3 | 0.5 | 16.0 | 19.5* | 3.7
CCC(=O)N1CC2(CC(c3cccc(NC(=O)CC(c4ccccc4)c4ccccc4)c3)=NO2)C[C@H]1C(N)=O (some centres not stated) | -0.2 | 0.3 | -15.5 | 0.9 | -15.9
O=C(C(=O)N1CCC(CNS(=O)(=O)c2ccc3ccccc3c2)CC1)c1cc2ccccc2o1 | -16.4 | · | · | -2.3 | -9.7
Cc1ccc2nc(-c3ccc(NC(=O)CN(c4ccccc4C)S(C)(=O)=O)cc3)sc2c1 | -7.2 | -2.9 | -21.9 | 5.8 | -9.1
O=C(Cc1c[nH]c2ccccc12)Nc1ccc(Nc2ccncc2)cc1 | 5.7 | · | · | -0.9 | 14.9
COc1cccc(OCc2cc(/C=N/Nc3ccc(C(=O)O)cc3)ccc2OC)c1 | 33.8* | 2.7 | -61.1 | 0.5 | 3.0
SMILES | mABHD4 FP | DAGLB inh | HTRA1 inhibitor | TCR CD3 inh | SIAE primary
O=C(CCNS(=O)(=O)c1ccccc1)NCCCSc1ccccc1 | -11.4 | -0.1 | 0.3 | 0.3 | 3.5
CCN1CCN(c2cc(N3CCN(C(=O)c4ccco4)CC3)c3c4c(onc24)-c2ccccc2C3=O)CC1 | · | 11.2 | 70.1* | · | ·
Cc1cccc(CCNC(=O)CSc2nc3c([nH]2)c(=O)n(C)c(=O)n3C)c1 | 3.9 | · | · | · | 1.4
O=C(NC1CCCCC1)Oc1cc2oc(=O)sc2cc1Br | 33.5* | -13.0 | 9.2 | 1.5 | 12.2
O=C(CCCCn1c(=O)[nH]c2ccsc2c1=O)NCc1cccnc1 | -3.7 | 0.9 | 2.6 | -7.0 | 20.2*
COc1ccc2c(Cl)c(C(=O)N/N=C/c3ccc4c(c3)OCO4)sc2c1 | -9.7 | 9.7 | -5.5 | 6.6 | -17.9
CN1CCCCC(NC(=O)C2CCCCC2)C1=O (configuration not stated) | -5.7 | · | · | 4.8 | -1.1
CC(=O)c1cccc(N(C(=O)CNC(=O)c2ccco2)C(C(=O)NC2CCCC2)c2ccc(C)o2)c1 (configuration not stated) | -0.9 | -2.6 | 0.6 | 2.9 | 0.5
Cc1cccc(N2CCN(C(=O)CCC(=O)N3CC(C)Oc4ccccc43)CC2)c1C (configuration not stated) | -0.8 | -0.4 | -2.1 | 20.5* | -4.8
NC(N)=N/N=C/c1ccc(OCc2ccccc2)c(OCc2ccccc2)c1 | 20.1 | 3.4 | -41.5 | -8.3 | 25.3*
O=C(Nc1ccc(F)cc1)Nc1csc2ccccc12 | -10.8 | · | · | -6.0 | 16.7
CC(C)(C=O)C1=CC(=O)c2ccccc2C1=O | 36.7* | -1.7 | 13.7 | 3.3 | 11.8
O=C1CCCC2=C1C(c1cccs1)Nc1ccc3ncccc3c12 (configuration not stated) | 6.2 | 3.5 | 3.8 | -3.4 | 2.5
Nc1c(N2CCCC2)cc(Cl)c2nonc12 | · | 0.5 | 36.9* | · | ·
CC1(OC(=O)C2CCCC2)C(=O)C=C2C=C(c3ccsc3)N(C3CC3)C=C2C1=O (configuration not stated) | 12.4 | -1.6 | 19.5 | -3.0 | 11.4
COc1ccc2c3c(ccc2c1)C(=O)/C(=C/O)CC3 | 27.2 | 5.5 | 37.9* | 4.6 | 5.6
Oc1c(Br)cc(C=Nc2ccc3nc(-c4ccccc4)[nH]c3c2)c(O)c1Br | 30.9* | · | · | 15.8 | 17.8*
Nc1ccn([C@@H]2O[C@H](C(=O)N[C@H](Cc3ccccc3)C(=O)N3CCSC3)[C@@H](O)[C@H]2O)c(=O)n1 | 0.4 | · | · | -3.9 | 4.3
CC(OC(=O)c1ccc(NC(=O)CC#N)cc1)C(=O)Nc1ccc(Oc2ccccc2)cc1 (configuration not stated) | -38.1 | -0.9 | -77.7 | 35.3* | -91.5
Cc1cc(C(=O)OCC(=O)Nc2cccc(S(=O)(=O)N(C)C)c2)c2ccccc2n1 | 0.9 | -2.2 | -7.7 | 7.7 | -0.4
Cn1cccc1Cc1nnc(SCC(=O)Nc2nccs2)n1C | -0.1 | -4.0 | 3.9 | 9.2 | 2.8
CCOc1ccccc1C(N)=O | -7.5 | -3.0 | 1.1 | 5.2 | -7.8
COc1cc(C(=O)N/N=C/c2cn(Cc3cccc(F)c3)c3ccccc23)ccc1O | 5.3 | -1.7 | 2.9 | -6.3 | 29.5*
O=C(Oc1cccc2cccnc12)c1ccco1 | 0.0 | -1.1 | 31.0 | -2.0 | 3.5
COc1ccc(CN(CCN2CCOCC2)C(=O)c2cccc(F)c2F)cc1OC | 3.6 | · | · | · | 5.1
Nc1nnc(CC(=O)N/N=C/c2cc([N+](=O)[O-])cc(Br)c2O)s1 | 38.8* | 8.9 | 28.3 | 33.7* | 5.7
CCOC(=O)Oc1ccc2c(=O)c(Oc3cccc(C)c3)coc2c1 | 1.8 | 0.4 | 50.6* | 1.5 | -2.5
Nc1ncnc2nc(SCc3ccc(Cl)cc3Cl)[nH]c12 | 6.9 | 5.0 | -1.2 | 5.0 | 21.3*
